Inconclusive results are not listed. Active and inactive are the calls of the source.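 How the source made its calls: active means every replicate test active, with falling signal and half-maximal potency at or below ten times the top dose; inconclusive means replicate tests give conflicting calls; inactive means all tests inactive, or signal shifts the wrong way.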
Test system: not listed separately
Experiment: cytotoxicity in HMLE_sh_eGFP control cells, dose response, counter-screen for breast cancer stem cell project, cell-based, dry powder, set 2 (AID 504325)
Conditions: HMLE_sh_eGFP viability, CellTiter-Glo luminescence, 72 h; at 30 µM (top of the series)
In short: (§1)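 Material – HMLE_sh_eGFP control breast epithelial cell line · Input – 2000 cells per well · Buffer or medium – medium without serum · Timing – about 72 h compound exposure at 37 °C · Detection – luminescent ATP detection, CellTiter-Glo diluted 1:3 in PBS · Benchmarks – DMSO-only neutral wells and puromycin positive wells on each plate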

Row | Structure (SMILES) | activity change, negative = cytotoxic
1 | COc1cc(/C=C/C(=O)NC2=NCCS2)cc(OC)c1OC | 0.088% (inactive)
2 | O=C(/C=C/c1ccccc1)NC1=NCCS1 | -4.89% (inactive)
3 | Cc1ccccc1OCC(=O)N/N=C/c1ccc[nH]1 | 5.25% (inactive)
4 | CC(=O)Oc1ccccc1/C=C/C(=O)NC1=NCCS1 | 0.09% (inactive)
5 | CC(C)c1ccc(/C=C/C(=O)O)cc1 | 16.2% (inactive)
6 | O=C(/C=C/c1cc(Cl)ccc1Cl)NC1=NCCS1 | 3.58% (inactive)
7 | O=C(COc1ccc(Cl)cc1Cl)N/N=C/c1ccc[nH]1 | -54.1% (inactive)
8 | Cn1c(C(=O)NC2=NCCS2)cc2ccccc21 | 6.92% (inactive)
9 | O=C(O)c1ccc(COc2ccccc2)o1 | 1.43% (inactive)
10 | O=C(CCc1ccccc1)NC1=NCCS1 | 4.67% (inactive)
11 | Cc1ccccc1/C=C/C(=O)NC1=NCCS1 | 6.57% (inactive)
12 | CCNC(=O)/C=C/c1ccc(C(C)C)cc1 | 7.1% (inactive)
13 | COc1ccc(OC)c(/C=C/C(=O)NC2=NCCS2)c1 | 2.36% (inactive)
14 | O=C(COc1ccc(Cl)cc1Cl)N/N=C/c1ccco1 | 5.52% (inactive)
15 | O=C(C#Cc1ccccc1)NC1=NCCS1 | 9.83% (inactive)
16 | CC(=O)Oc1ccc(/C=C/C(=O)NC2=NCCS2)cc1 | -11.6% (inactive)
17 | O=C(COc1ccc(Cl)cc1Cl)N/N=C/c1cnc[nH]1 | -6.28% (inactive)

Row | Structure (SMILES) | activity change, negative = cytotoxic
18 | N#Cc1ccccc1OCC(=O)N/N=C/c1ccc[nH]1 | -7.45% (inactive)
19 | O=C(COc1ccccc1F)N/N=C/c1ccc[nH]1 | 1.58% (inactive)
20 | O=Cc1ccc[nH]1 | 7.66% (inactive)
21 | CC(Oc1ccc(F)cc1Cl)C(=O)N/N=C/c1ccc[nH]1 (configuration not stated) | 16.8% (inactive)
22 | O=C(N/N=C/c1ccc[nH]1)C1Cc2ccccc2O1 (configuration not stated) | -1.79% (inactive)
23 | COc1ccc(/C=C/C(=O)NC2=NCCS2)cc1OC | -1.05% (inactive)
24 | COc1ccc(/C=C/C(=O)NC2=NCCS2)c(OC)c1 | 3.11% (inactive)
25 | Cc1ccccc1NCC(=O)N/N=C/c1ccc[nH]1 | 7.91% (inactive)
26 | O=C(NC1=NCCS1)c1ccc(COc2ccccc2)o1 | 12.9% (inactive)
27 | O=C(/C=C/c1ccc(F)cc1)NC1=NCCS1 | -0.331% (inactive)
28 | O=C(COc1ccc(Cl)cc1Cl)N/N=C/c1cccs1 | 13.7% (inactive)
29 | O=C(COc1ccc(Cl)cc1)N/N=C/c1ccc[nH]1 | 10.5% (inactive)
30 | NNC(=O)COc1ccc(Cl)cc1Cl | -3.9% (inactive)
31 | COc1ccc(CCC(=O)N/N=C/c2ccc[nH]2)cc1 | -0.101% (inactive)
32 | O=C(N/N=C/c1ccc[nH]1)c1cc2ccccc2o1 | 13.1% (inactive)
33 | CC(C)(C)c1ccc2c(c1)OC(C(=O)NN)CO2 (configuration not stated) | 15.8% (inactive)
34 | COc1ccc(/C=C/C(=O)NC2=NCCS2)c(OC)c1OC | -0.513% (inactive)

Test system: HMLE_sh_eGFP viability, CellTiter-Glo luminescence, 72 h
Experiment: as above
Conditions: not given
In short: as §1

Row | Structure (SMILES) | AC50 [µM]
35 | Cc1ccc(/C=N/NC(=O)COc2ccc(Cl)cc2Cl)[nH]1 | 16.9
36 | Cc1csc(NC(=O)/C=C/c2ccc(C(C)C)cc2)n1 | 2.83
37 | CC(C)c1ccc(/C=C/C(=O)NC2=NCCS2)cc1 | 8.92
38 | Cc1csc(NC(=O)c2ccc(COc3ccccc3)o2)n1 | 13.3
39 | Cn1cncc1/C=N/NC(=O)COc1ccc(Cl)cc1Cl | 18.9
40 | O=C(COc1c(Cl)cc(Cl)cc1Cl)N/N=C/c1ccc[nH]1 | 27.6
41 | CC(C)c1ccc(/C=C/C(=O)Nc2ccccc2)cc1 | 3.28
42 | CC(C)(C)c1ccc2c(c1)OC(C(=O)N/N=C/c1ccc[nH]1)CO2 (configuration not stated) | 15

Source: PubChem BioAssay AID504325 (Broad Institute, 2011)
